Experimental data reported in ChEMBL document CHEMBL1125623, “Tetrahydropyridyloxadiazoles: semirigid muscarinic ligands” (J Med Chem, 1991).

Columns and labels:
[1] = molecular target: T1, Muscarinic acetylcholine receptor (Rattus norvegicus) (UniProt P08482+P08483+P08485+P08911+P10980)
[2] = molecular target: T1, Muscarinic acetylcholine receptor (Rattus norvegicus); remark: listed apart in the source
[3] = pKa value was determined; type: physicochemical
In short: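 Determined by autotitration with a pH meter and autoburette; mean of two or more independent measurements.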

[4] = molecular target: T1, Muscarinic acetylcholine receptor (Rattus norvegicus); experiment: Apparent binding affinity against rat cortical Muscarinic acetylcholine receptor by the displacement of [3H]N-methylscopolamine; type: protein assay
In short: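 Membranes from cortex of male Sprague-Dawley rats (250–300 g), resuspended in 20 mM HEPES Krebs' buffer pH 7.4. Displacement of 0.1 nM [3H]-N-methylscopolamine; 60 min incubation at 30 °C, ended by filtration. Apparent affinity constant corrected for radioligand occupancy, given in micromolar; geometric mean of at least three independent experiments on separate occasions.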

[5] = molecular target: T1, Muscarinic acetylcholine receptor (Rattus norvegicus); experiment: Apparent binding affinity against rat cortical Muscarinic acetylcholine receptor by the displacement of [3H]oxotremorine-M; type: protein assay
In short: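 Rat brain membranes from male Sprague-Dawley rats (250–300 g), resuspended in 20 mM HEPES buffer pH 7.4. Displacement curves use 3.0 nM [3H]oxotremorine-M; incubation 40 min at 30 °C, stopped by filtration through polyethyleneimine-presoaked filters.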

[6] = Ratio of apparent binding affinities of NMS and Oxo-M

Row | SMILES | K app [1] [µM] | K app [2] [µM] | pKa [3] | K app [4] [µM] | K app [5] [µM] | Ratio [6]
1 | CCc1noc(C2=CCCNC2)n1 | 0.0074 | 4.3 | – | – | – | –
2 | Nc1noc(C2=CCCNC2)n1 | – | – | 8.25 | – | – | –
3 | OCCc1noc(C2=CCCNC2)n1 | 0.23 | 13 | – | – | – | –
4 | OCc1noc(C2=CCCNC2)n1 | 0.11 | 34 | – | – | – | –
5 | CN1CCC=C(c2nc(N(C)C)no2)C1 | 0.12 | 2.5 | 7.24 | – | – | –
6 | FCCc1noc(C2=CCCNC2)n1 | 0.021 | 5.7 | 8.29 | – | – | –
7 | Cc1noc(C2=CCCN(C)C2)n1 | – | – | 7.16 | – | – | –
8 | C=Cc1noc(C2=CCCNC2)n1 | 0.035 | 2.5 | 8.23 | – | – | –
9 | CN(C)c1noc(C2=CCCNC2)n1 | 0.082 | 3.5 | 8.58 | – | – | –
10 | COC(=O)C1=CCCNC1 | 0.012 | 23 | – | – | – | –

Now from value to compound:

Row | K app [1] [µM] | K app [2] [µM] | pKa [3] | K app [4] [µM] | K app [5] [µM] | Ratio [6] | SMILES
11 | 0.061 | 2.4 | 7.35 | – | – | – | Cc1noc(C2=CCC(C)N(C)C2)n1 (stereo not given)
12 | 0.037 | 2.7 | 8.17 | – | – | – | Cc1noc(C2=CC(C)CNC2)n1 (stereo not given)
13 | 0.0031 | 2.3 | 8.24 | – | – | – | Cc1noc(C2=CCCNC2)n1
14 | 0.97 | 25 | – | – | – | – | CCC1C=C(c2nc(C)no2)CNC1 (stereo not given)
15 | 0.87 | 15 | 7.34 | – | – | – | Cc1noc(C2=CC(C)CN(C)C2)n1 (stereo not given)
16 | – | – | 8.2 | 16 | 0.12 | 130 | Cc1noc(C2=CCC(C)NC2)n1 (stereo not given)
